Here are results for three molecules from ChEMBL document CHEMBL3232914, “Ultrasound promoted one pot synthesis of novel fluorescent triazolyl spirocyclic oxindoles using DBU based task specific ionic liquids and their antimicrobial activity” (2014).

The MIC is the lowest concentration that inhibits growth of the organism. For orientation: MBC means the smallest concentration meeting the test's criterion for killing. Low values mean more potent killing, high ones less potent killing.

For experiment [1], the system named is Staphylococcus aureus. The experiment in a line: Antibacterial activity against Staphylococcus aureus MTCC 96 assessed as growth inhibition at 4 mg/mL after 24 hrs by agar well diffusion method. Type of experiment: functional. The following applies: MTCC 96, 24 h, read-out: DIZ. Summed up: (§1)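 Agar wells 8 mm in diameter. The read-out is the diameter of the growth inhibition zone in mm, including the well, given as the mean of three replicates.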
On the technique in general: In agar diffusion tests the substance spreads into inoculated agar from a disc or well.

The subject of experiment [2] is Bacillus subtilis. The experiment in a line: Antibacterial activity against Bacillus subtilis MTCC 121 assessed as growth inhibition at 4 mg/mL after 24 hrs by agar well diffusion method. Type of experiment: functional. The following applies: MTCC 121, 24 h, read-out: DIZ. Put shortly:
as §1

For experiment [3], the system named is Bacillus subtilis. The experiment in a line: Antibacterial activity against Bacillus subtilis MTCC 121 assessed as growth inhibition after 24 hrs by macrodilution tube method. The following applies: MTCC 121, 24 h. Type of experiment: functional.
The test system of experiment [4] is Staphylococcus aureus. The experiment in a line: Bactericidal activity against Staphylococcus aureus MTCC 96 after 24 hrs. It counts as functional. The following applies: MTCC 96, 24 h.
Experiment [5] has as its system Bacillus subtilis. The experiment in a line: Bactericidal activity against Bacillus subtilis MTCC 121 after 24 hrs. Type of experiment: functional. The following applies: MTCC 121, 24 h.
Experiment [6] has as its system Pseudomonas aeruginosa. The experiment in a line: microbe, parasite or virus in culture. The following applies: MTCC 741, 24 h, read-out: DIZ.
Experiment [7] deals with Escherichia coli. The experiment in a line: Antibacterial activity against Escherichia coli MTCC 1652 assessed as growth inhibition at 4 mg/mL after 24 hrs by agar well diffusion method. It counts as functional, organism-based. Put shortly: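 Agar well diffusion with 8 mm wells. The inhibition zone diameter is reported in mm, with the well diameter included. Values are means of three replicates.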

Experiment [8] has as its system Staphylococcus aureus. Briefly: Antibacterial activity against Staphylococcus aureus MTCC 96 assessed as growth inhibition after 24 hrs by macrodilution tube method. It counts as functional. The following applies: MTCC 96, 24 h.
For experiment [9], the system named is Candida albicans. Briefly: Antifungal activity against Candida albicans MTCC 227 assessed as growth inhibition at 4 mg/mL after 24 hrs by agar well diffusion method. It counts as functional. The note with it: MTCC 227, 24 h, read-out: DIZ. Summed up: as §1
The subject of experiment [10] is Saccharomyces cerevisiae. The experiment in a line: Antifungal activity against Saccharomyces cerevisiae MTCC 170 assessed as growth inhibition at 4 mg/mL after 24 hrs by agar well diffusion method. The following applies: MTCC 170, 24 h, read-out: DIZ. It counts as functional. Summed up: as §1
The subject of experiment [11] is Candida albicans. Briefly: Antifungal activity against Candida albicans MTCC 227 assessed as growth inhibition by macrodilution tube method. It counts as functional. Put shortly: (§2)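 The MIC against the yeasts was determined with amphotericin-B as the reference standard drug.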
Experiment [12] deals with Saccharomyces cerevisiae. The experiment in a line: Antifungal activity against Saccharomyces cerevisiae MTCC 170 assessed as growth inhibition by macrodilution tube method. It counts as functional. Summed up: as §2
The test system of experiment [13] is Pseudomonas aeruginosa. The following applies: MTCC 741, 4 mg/mL.

In brackets after ≈: the same amount, converted by molar mass. Activity calls are given as the source filed them.

Take `O=C(O)c1cn(C2CC2)c2cc(N3CCNCC3)c(F)cc2c1=O` [CIPROFLOXACIN]: the zone of inhibition at 4000 µg/mL is 26.6 mm in experiment [1], 24 mm in experiment [2] and 22 mm in experiment [6]. The MIC in experiment [3] is 6.25 µg/mL (≈ 18.9 µM). For the same molecule, the minimum bactericidal concentration (MBC) in [4] and in experiment [5] was 6.25 µg/mL (≈ 18.9 µM) throughout.

With `Cn1c2c(c(=O)n(C)c1=O)C1(C(=O)N(Cc3cn(-c4ccc([N+](=O)[O-])cc4)nn3)c3ccccc31)C(C#N)=C(N)O2` (stereo not given), the zone of inhibition at 4000 µg/mL in experiment [1] came to 15.3 mm; in experiment [2], 18.6 mm; in experiment [9], 12.6 mm; in experiment [10], 13.6 mm. In addition, the “diameter of the inhibition zone (DIZ)” value in experiment [7] was “inactive”. For the same molecule, the MIC in experiment [8] worked out at 128 µg/mL (≈ 231 µM); in [3], 64 µg/mL (≈ 116 µM); in experiment [11], 512 µg/mL (≈ 925 µM); in [12] it was 512 µg/mL (≈ 925 µM). Moreover, the MBC was 512 µg/mL (≈ 925 µM) in [4] and 128 µg/mL (≈ 231 µM) in experiment [5]. The DIZ result in experiment [13] was “inactive”.

Turning to `Cc1ccc(-n2cc(CN3C(=O)C4(C(C#N)=C(N)OC5=C4C(=O)CCC5)c4ccccc43)nn2)cc1` (stereo not given), the zone of inhibition at 4000 µg/mL in experiment [1] was 13.6 mm; in experiment [2], 16.3 mm; in experiment [9], 14.3 mm; in [10], 15.6 mm. Besides, the “diameter of the inhibition zone (DIZ)” value in experiment [7] is “inactive”. Further, the MIC in experiment [8] is 256 µg/mL (≈ 535 µM); in experiment [3] it was 128 µg/mL (≈ 267 µM); in experiment [11] it was 128 µg/mL (≈ 267 µM); in experiment [12], 128 µg/mL (≈ 267 µM). In addition, the minimum bactericidal concentration (MBC) is 512 µg/mL (≈ 1070 µM) in [4] and 128 µg/mL (≈ 267 µM) in experiment [5]. In experiment [13], the DIZ result was “inactive”.
